Results as given in ChEMBL document CHEMBL1649418, “Pyrimidine derivatives as potent and selective A3 adenosine receptor antagonists” (J Med Chem, 2011).

Key:
Assay type in all cases: cell-based
[1] = target: T1, Adenosine receptor A1 (Homo sapiens, UniProt P30542); assay: Displacement of [3H]DPCPX from human adenosine A1 receptor expressed in CHO cells by liquid scintillation counting
T1 sequence (P30542 whole entry): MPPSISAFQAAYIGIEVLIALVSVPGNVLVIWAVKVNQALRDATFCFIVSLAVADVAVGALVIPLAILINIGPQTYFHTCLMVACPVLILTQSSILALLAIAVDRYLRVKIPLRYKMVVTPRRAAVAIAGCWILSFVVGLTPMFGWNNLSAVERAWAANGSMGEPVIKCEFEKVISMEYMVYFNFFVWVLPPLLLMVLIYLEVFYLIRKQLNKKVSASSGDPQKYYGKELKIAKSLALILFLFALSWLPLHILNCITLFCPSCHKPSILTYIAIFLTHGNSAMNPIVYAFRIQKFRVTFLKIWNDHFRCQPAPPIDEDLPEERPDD
In short: (§1)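 Transfected CHO cell membranes (15 μg) were incubated with [3H]DPCPX at 25 °C for 60 min, with six test concentrations from 0.1 nM to 1 μM. Nonspecific binding was defined with 10 μM R-PIA. Filters were washed four times with ice-cold buffer before scintillation counting. Ki (Cheng–Prusoff) is mean ± SEM, n=3; % displacement at 0.1 μM is n=2.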

[2] = target: T2, Adenosine receptor A2a (Homo sapiens, UniProt P29274); assay: Displacement of [3H][…] from human adenosine A2A receptor expressed in human HeLa cells at 0.1 uM by liquid scintillation counting
In short: (§2)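 Nonspecific binding was defined with 50 μM NECA. Filters were washed four times with ice-cold buffer, then counted by scintillation. Ki (Cheng–Prusoff) is mean ± SEM, n=3; % displacement at 0.1 μM is n=2.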

[3] = target: T3, Adenosine receptor A2b (Homo sapiens) (UniProt P29275); assay: Displacement of [3H]DPCPX from human adenosine A2B receptor expressed in HEK293 cells at 0.1 uM by liquid scintillation counting
T3 sequence (whole entry): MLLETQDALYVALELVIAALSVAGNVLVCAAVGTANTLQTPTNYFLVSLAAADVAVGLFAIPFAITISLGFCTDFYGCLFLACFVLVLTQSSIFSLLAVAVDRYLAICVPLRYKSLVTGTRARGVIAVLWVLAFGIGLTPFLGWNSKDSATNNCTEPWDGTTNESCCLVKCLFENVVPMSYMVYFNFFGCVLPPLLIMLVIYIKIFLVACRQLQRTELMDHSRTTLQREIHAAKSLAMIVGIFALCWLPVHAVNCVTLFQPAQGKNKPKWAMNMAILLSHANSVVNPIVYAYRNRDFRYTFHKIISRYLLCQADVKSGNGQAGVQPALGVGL
In short: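 HEK-293 membranes (18 μg) were incubated with [3H]DPCPX (35 nM) at 25 °C for 30 min, with six concentrations from 0.1 nM to 1 μM. Nonspecific binding was defined with 400 μM NECA. Filters were washed six times with ice-cold buffer and counted by scintillation. Ki (Cheng–Prusoff) is mean ± SEM, n=3; % displacement at 0.1 μM is n=2.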

[4] = target: T4, Adenosine receptor A3 (Homo sapiens) (UniProt P0DMS8); assay: Displacement of [3H]NECA from human adenosine A3 receptor expressed in human HeLa cells at 0.1 uM by liquid scintillation counting
T4 sequence (whole entry): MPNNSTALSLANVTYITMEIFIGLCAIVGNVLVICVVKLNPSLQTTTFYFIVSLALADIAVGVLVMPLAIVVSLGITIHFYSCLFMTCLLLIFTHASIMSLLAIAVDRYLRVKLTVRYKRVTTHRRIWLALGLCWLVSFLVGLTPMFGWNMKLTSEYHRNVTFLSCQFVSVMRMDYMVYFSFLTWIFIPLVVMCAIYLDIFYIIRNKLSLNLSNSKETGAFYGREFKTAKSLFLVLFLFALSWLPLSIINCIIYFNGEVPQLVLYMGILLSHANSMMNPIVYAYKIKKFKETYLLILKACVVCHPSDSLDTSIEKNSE
In short: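 HeLa membranes (90 μg) carrying hA3AR were incubated with [3H]NECA (30 nM) at 25 °C for 180 min, with six concentrations from 0.1 nM to 1 μM. Nonspecific binding was defined with 100 μM R-PIA. Filters were washed six times and counted by scintillation. Ki (Cheng–Prusoff) is mean ± SEM, n=3; % displacement at 0.1 μM is n=2.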

[5] = target: T2, Adenosine receptor A2a; assay: Displacement of [3H][…] from human adenosine A2A receptor expressed in human HeLa cells by liquid scintillation counting; in short: as §2
[6] = target: T5, Adenosine receptor A3 (Homo sapiens, UniProt P0DMS8); assay: Displacement of [3H]NECA from human adenosine A3 receptor expressed in human HeLa cells by liquid scintillation counting; settings: read-out: Ki
T5 sequence (P0DMS8 whole entry): T4 sequence (whole entry)
In short: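 HeLa membranes (90 μg) carrying hA3AR were incubated with [3H]NECA (30 nM) at 25 °C for 180 min, with six concentrations from 0.1 nM to 1 μM. Nonspecific binding was defined with 100 μM R-PIA. Filters were washed six times and counted by scintillation.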

[7] = target: T6, Adenosine receptor A1 (Homo sapiens) (UniProt P30542); assay: Displacement of [3H]DPCPX from human adenosine A1 receptor expressed in CHO cells at 0.1 uM by liquid scintillation counting; in short: as §1
T6 sequence (whole entry): T1 sequence (P30542 whole entry)

T2 sequence (P29274 whole entry): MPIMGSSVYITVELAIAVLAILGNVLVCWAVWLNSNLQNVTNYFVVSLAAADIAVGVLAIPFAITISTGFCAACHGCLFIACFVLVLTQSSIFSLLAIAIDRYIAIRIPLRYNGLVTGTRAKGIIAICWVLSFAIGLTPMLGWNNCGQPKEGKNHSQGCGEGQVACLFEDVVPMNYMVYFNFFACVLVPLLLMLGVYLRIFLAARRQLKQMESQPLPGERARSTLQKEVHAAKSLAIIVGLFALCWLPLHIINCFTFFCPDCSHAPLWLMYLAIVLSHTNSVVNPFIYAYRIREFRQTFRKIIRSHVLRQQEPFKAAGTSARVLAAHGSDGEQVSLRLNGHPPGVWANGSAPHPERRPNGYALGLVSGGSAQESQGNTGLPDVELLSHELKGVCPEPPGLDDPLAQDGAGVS

| Compound | Ki [1] | inhibition [2] | inhibition [3] | inhibition [4] | Ki [5] | Ki [6] | inhibition [7] |
| --- | --- | --- | --- | --- | --- | --- | --- |
| CCCC(=O)Nc1cc(-c2ccsc2)nc(-c2ccsc2)n1 | 65.1 nM | 23% | 21% | 11% |  |  |  |
| CCCC(=O)Nc1cc(-c2ccccc2F)nc(-c2ccccc2F)n1 | 18.7 nM |  | 9% |  | 142 nM | 135 nM |  |
| CCCC(=O)Nc1cc(-c2ccccc2OC)nc(-c2ccccc2OC)n1 | 41.3 nM | 14% | 3% |  |  | 110 nM |  |
| CC(=O)Nc1cc(-c2ccc(F)cc2)nc(-c2ccc(F)cc2)n1 |  |  | 1% |  | 1330 nM | 16.7 nM | 15% |
| CCCC(=O)Nc1cc(-c2ccc3c(c2)OCO3)nc(-c2ccc3c(c2)OCO3)n1 | 9.7 nM | 22% | 16% |  |  | 59 nM |  |
| CCC(=O)Nc1cc(-c2ccc(C(F)(F)F)cc2)nc(-c2ccc(C(F)(F)F)cc2)n1 |  | 17% | 8% | 12% |  |  | 3% |
| CCCC(=O)Nc1nc(-c2ccoc2)cc(-c2ccoc2)n1 |  | 17% | 0% | 21% |  |  | 11% |
| COc1ccc(-c2cc(-c3ccc(OC)cc3)nc(NC(C)=O)n2)cc1 |  | 7% | 1% | 20% |  |  | 1% |
| CCC(=O)Nc1nc(-c2ccc(Cl)cc2)cc(-c2ccc(Cl)cc2)n1 |  | 11% | 2% | 14% |  |  | 1% |
| CCC(=O)Nc1nc(-c2cccs2)cc(-c2cccs2)n1 |  | 25% | 2% | 21% |  |  | 24% |
| CCCC(=O)Nc1nc(-c2ccc(OC)cc2)cc(-c2ccc(OC)cc2)n1 |  | 24% | 9% | 15% |  |  | 2% |
| CC(=O)Nc1cc(-c2ccccc2F)nc(-c2ccccc2F)n1 |  |  | 21% |  | 73.8 nM | 18.1 nM | 17% |
| CCC(=O)Nc1nc(-c2ccc(C(F)(F)F)cc2)cc(-c2ccc(C(F)(F)F)cc2)n1 |  | 12% | 9% | 2% |  |  | 2% |
| CCCC(=O)Nc1cc(/C=C/c2ccccc2)nc(/C=C/c2ccccc2)n1 |  | 1% | 8% | 25% |  |  | 1% |
| CC(=O)Nc1nc(-c2ccc(F)cc2)cc(-c2ccc(F)cc2)n1 |  | 2% | 1% | 8% |  |  | 2% |
| CCCC(=O)Nc1nc(-c2ccc(C(C)=O)cc2)cc(-c2ccc(C(C)=O)cc2)n1 |  | 14% | 2% | 22% |  |  | 7% |

Continued, values first:

| Ki [1] | inhibition [2] | inhibition [3] | inhibition [4] | Ki [5] | Ki [6] | inhibition [7] | Compound |
| --- | --- | --- | --- | --- | --- | --- | --- |
| 82.3 nM |  | 2% |  | 1830 nM | 34.8 nM |  | CCCC(=O)Nc1cc(-c2ccc(F)cc2)nc(-c2ccc(F)cc2)n1 |
| 678 nM | 8% | 1% |  |  | 751 nM |  | CCCC(=O)Nc1nc(-c2ccc3c(c2)OCO3)cc(-c2ccc3c(c2)OCO3)n1 |
|  |  | 16% |  | 39.8 nM | 20.2 nM | 13% | CC(=O)Nc1cc(-c2ccsc2)nc(-c2ccsc2)n1 |
|  |  | 23% |  | 24.6 nM | 8 nM | 19% | CC(=O)Nc1cc(-c2cccs2)nc(-c2cccs2)n1 |
| 535 nM | 16% | 1% |  |  | 127 nM |  | CCC(=O)Nc1nc(-c2ccc3c(c2)OCO3)cc(-c2ccc3c(c2)OCO3)n1 |
| 113 nM | 22% | 7% |  |  | 23.2 nM |  | CCC(=O)Nc1cc(-c2ccccc2OC)nc(-c2ccccc2OC)n1 |
|  | 8% | 14% | 2% |  |  | 7% | CC(=O)Nc1nc(-c2ccc(C(C)=O)cc2)cc(-c2ccc(C(C)=O)cc2)n1 |
|  | 1% | 8% | 13% |  |  | 2% | CCC(=O)Nc1nc(-c2ccc(OC)cc2)cc(-c2ccc(OC)cc2)n1 |
|  | 3% | 2% | 12% |  |  | 1% | CCCC(=O)Nc1nc(/C=C/c2ccccc2)cc(/C=C/c2ccccc2)n1 |
|  | 12% | 10% | 15% |  |  | 8% | CC(=O)Nc1nc(-c2ccccc2F)cc(-c2ccccc2F)n1 |
| 3760 nM | 2% | 10% |  |  | 131 nM |  | CCCC(=O)Nc1nc(-c2ccc(C)cc2)cc(-c2ccc(C)cc2)n1 |
| 36.9 nM | 1% | 2% |  |  | 18.3 nM |  | CCC(=O)Nc1cc(-c2ccc(C)cc2)nc(-c2ccc(C)cc2)n1 |
|  | 11% | 1% | 18% |  |  | 13% | CCCC(=O)Nc1nc(-c2ccccc2OC)cc(-c2ccccc2OC)n1 |
|  | 1% | 1% | 1% |  |  | 1% | CC(=O)Nc1nc(-c2ccoc2)cc(-c2ccoc2)n1 |
|  | 1% | 2% | 10% |  |  | 2% | CC(=O)Nc1nc(-c2ccc(C(F)(F)F)cc2)cc(-c2ccc(C(F)(F)F)cc2)n1 |
|  | 7% | 2% | 3% |  |  | 3% | CCCC(=O)Nc1nc(-c2ccc(SC)cc2)cc(-c2ccc(SC)cc2)n1 |
|  | 10% | 1% | 2% |  |  | 4% | COc1ccccc1-c1cc(-c2ccccc2OC)nc(NC(C)=O)n1 |
|  | 1% | 6% | 12% |  |  | 3% | CCCC(=O)Nc1cc(-c2ccc(C(F)(F)F)cc2)nc(-c2ccc(C(F)(F)F)cc2)n1 |
|  | 5% | 2% | 27% |  |  | 18% | CCCC(=O)Nc1nc(-c2ccc(F)cc2)cc(-c2ccc(F)cc2)n1 |
|  | 2% | 1% | 12% |  |  | 3% | CCCC(=O)Nc1cc(-c2ccc(SC)cc2)nc(-c2ccc(SC)cc2)n1 |
|  | 12% | 1% | 17% |  |  | 1% | CCC(=O)Nc1nc(-c2ccc(C(C)=O)cc2)cc(-c2ccc(C(C)=O)cc2)n1 |
|  | 2% | 1% | 1% |  |  | 2% | CC(=O)Nc1nc(-c2ccsc2)cc(-c2ccsc2)n1 |
|  | 2% | 1% | 9% |  |  | 1% | COc1ccc(-c2cc(-c3ccc(OC)cc3OC)nc(NC(C)=O)n2)c(OC)c1 |
